ChEMBL document CHEMBL1250501, “Anti-tubercular agents. Part 5: synthesis and biological evaluation of benzothiadiazine 1,1-dioxide based congeners” (Eur J Med Chem, 2010)
Activity calls are given as the source filed them. The rule behind the calls is not given here.

Experiments:
Candida albicans [1] = test: Antifungal activity against Candida albicans MTCC 227 at 20 ug/ml after 48 hrs by cup plate method; format: functional, organism-based
Outline: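 Agar well (cup plate) diffusion on potato dextrose agar 39 g/L. Compounds dissolved in DMSO and loaded into 6 mm wells. Incubated at 28 ± 2 °C for 48 h. Inhibition zone diameter measured to the nearest millimetre, three replicates per treatment. DMSO solvent as negative control, amphotericin B as positive control.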

Aspergillus sp. [2] = test: Antifungal activity against Aspergillus sp. at 20 ug/ml after 48 hrs by cup plate method; format: functional, organism-based
Outline: (§1)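 Agar well (cup plate) diffusion on potato dextrose agar 39 g/L, with compounds dissolved in DMSO. Plates were incubated at 28 ± 2 °C for 48 h and inhibition zones measured to the nearest mm. Three replicates per treatment. Amphotericin B positive control; solvent control included.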

Aspergillus niger [3] = test: Antifungal activity against Aspergillus niger at 20 ug/ml after 48 hrs by cup plate method; format: functional, organism-based; outline: as §1
Staphylococcus aureus = test: Antibacterial activity against Staphylococcus aureus at 100 units after 18 hrs by cup plate method; format: functional, organism-based
Aspergillus sp. [4] = test: Antifungal activity against Aspergillus sp. at 100 units after 48 hrs by cup plate method; format: functional
Aspergillus niger [5] = test: Antifungal activity against Aspergillus niger at 100 units after 48 hrs by cup plate method; format: functional
Klebsiella pneumoniae = test: Antibacterial activity against Klebsiella pneumoniae at 100 units after 18 hrs by cup plate method; format: functional, organism-based
Pseudomonas aeruginosa = test: Antibacterial activity against Pseudomonas aeruginosa at 100 units after 18 hrs by cup plate method; format: functional, organism-based
[6] = tested on: Staphylococcus epidermidis; test: Antibacterial activity against Staphylococcus epidermidis at 100 units after 18 hrs by cup plate method; format: functional, organism-based
Candida albicans [7] = test: Antifungal activity against Candida albicans MTCC 227 at 100 units after 48 hrs by cup plate method; format: functional
Bacillus subtilis = test: Antibacterial activity against Bacillus subtilis at 100 units after 18 hrs by cup plate method; format: functional, organism-based
Escherichia coli = test: Antibacterial activity against Escherichia coli at 100 units after 18 hrs by cup plate method; format: functional, organism-based

| Molecule | inhibition zone (IZ) (Candida albicans [1]) | inhibition zone (IZ) (Aspergillus sp. [2]) [mm] | inhibition zone (IZ) (Aspergillus niger [3]) [mm] | diameter of the inhibition zone (DIZ) (Staphylococcus aureus) | inhibition zone (IZ) (Aspergillus sp. [4]) [mm] | inhibition zone (IZ) (Aspergillus niger [5]) [mm] | diameter of the inhibition zone (DIZ) (Klebsiella pneumoniae) | diameter of the inhibition zone (DIZ) (Pseudomonas aeruginosa) | diameter of the inhibition zone (DIZ) [6] | inhibition zone (IZ) (Candida albicans [7]) [mm] | diameter of the inhibition zone (DIZ) (Bacillus subtilis) | diameter of the inhibition zone (DIZ) (Escherichia coli) |
| --- | --- | --- | --- | --- | --- | --- | --- | --- | --- | --- | --- | --- |
| NYSTATIN | inactive | 16 | 26 |  |  |  |  |  |  |  |  |  |
| C[C@@H]1[C@H](O)[C@@H](C)/C=C/C=C/C=C/C=C/C=C/C=C/C=C/[C@H](O[C@@H]2O[C@H](C)[C@@H](O)[C@H](N)[C@@H]2O)C[C@@H]2O[C@](O)(C[C@@H](O)C[C@@H](O)[C@H](O)CC[C@@H](O)C[C@@H](O)CC(=O)O[C@H]1C)C[C@H](O)[C@H]2C(=O)O [AMPHOTERICIN B] |  |  |  | inactive | 14 | 23 | inactive | inactive | inactive | 14 | inactive | inactive |
